Laboratory results reported in ChEMBL document CHEMBL1124931, “Fluoro carbocyclic nucleosides: synthesis and antiviral activity of 2'- and 6'-fluoro carbocyclic pyrimidine nucleosides including carbocyclic 1-(2-deoxy-2-fluoro-beta-D-arabinofuranosyl)-5-methyluracil and carbocyclic 1-(2-deoxy-2-fluoro-beta-D-arabinofuranosyl)-5-iodouracil” (1990).
In brackets after ≈: the same amount, converted by molar mass.

Assays:
[1] = test system: Vero; test: Cytotoxic effect on Vero cells was determined in mock infected cell monolayers incubated with the compound for 48 hr at 37 degree celsius.; type: functional, Chlorocebus sabaeus
Procedure, shortened: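 Mock-infected confluent Vero monolayers exposed to compound for 48 h at 37 °C. Examined microscopically, with gross changes in cell staining, number or morphology scored. The cytotoxic dose is the level affecting 50% of the monolayer.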

[2] = test system: Vero; test: Antiherpes activity was measured in a plaque reduction assay in Vero cells, against HSV-1 strain KOS.; type: functional; settings: Chlorocebus sabaeus, read-out: ID50 (the source's name)
Procedure, shortened: (§1)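 Confluent Vero monolayers infected with 30–40 PFU of HSV-1 (KOS) or HSV-2 (186). After 1 h adsorption at 37 °C, overlaid with maintenance medium containing 0.75% carboxymethylcellulose plus a range of compound concentrations. Incubated 2 further days at 37 °C, then fixed and stained and plaques counted. ID50 is the concentration giving 50% inhibition of plaque formation.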

[3] = test system: Vero; test: Antiherpes activity was measured in a plaque reduction assay in Vero cells, against HSV-2 strain 186.; type: functional; settings: Chlorocebus sabaeus, read-out: ID50 (the source's name); procedure, shortened: as §1

Row | Structure (SMILES) | Cytotoxicity [1] [µg/mL] | IC50 [2] [µg/mL] | IC50 [3] [µg/mL]
1 | Nc1ccn([C@@H]2C[C@H](CO)[C@@H](O)[C@@H]2F)c(=O)n1 | > 100 | 13 (≈ 53.4 µM) | 82 (≈ 337 µM)
2 | O=c1[nH]c(=O)n(C2CC(CO)C(O)C2F)cc1I (stereo not drawn) | > 100 | 11 (≈ 29.7 µM) | > 100
3 | Cc1cn(C2CC(CO)C(O)C2F)c(=O)[nH]c1=O (stereo not drawn) | > 100 | > 100 | > 100
4 | O=c1[nH]c(=O)n([C@H]2C[C@H](O)[C@@H](CO)[C@@H]2F)cc1I | > 300 | > 300 | > 300
5 | Cc1cn([C@@H]2O[C@H](CO)[C@@H](O)[C@@H]2F)c(=O)[nH]c1=O [5-METHYL-2'-FLUOROARAURACIL] | > 30 | 0.05 (≈ 0.192 µM) | 0.05 (≈ 0.192 µM)
6 | O=c1[nH]c(=O)n([C@H]2C[C@H](O)[C@@H](CO)O2)cc1I [IDOXURIDINE] | > 30 | 0.1 (≈ 0.282 µM) | 0.9 (≈ 2.54 µM)
7 | O=c1ccn(C2CC(O)C(CO)C2F)c(=O)[nH]1 (stereo not drawn) | > 300 | > 300 | > 300
8 | O=c1[nH]c(=O)n([C@H]2C[C@H](O)[C@@H](CO)[C@H]2F)cc1I | > 300 | > 300 | > 300
9 | Nc1ccn([C@@H]2C[C@H](CO)[C@@H](O)[C@H]2F)c(=O)n1 | > 300 | 18 (≈ 74 µM) | 44 (≈ 181 µM)
10 | O=c1[nH]c(=O)n([C@@H]2C[C@H](CO)[C@@H](O)C2)cc1I | 300 | 0.07 (≈ 0.199 µM) | 97 (≈ 275 µM)
11 | Cc1cn(C2CC(CO)C(O)C2(F)F)c(=O)[nH]c1=O (stereo not drawn) | > 100 | > 100 | > 100
